Results taken from PMC2193344 (The Journal of Experimental Medicine, 2001).
Ends that are not written are not given here.

Columns and labels:
[1] = molecular target: T1, transporter associated with antigen processing (TAP) (Homo sapiens, UniProt Q03518+Q03519); assay: Streptolysin O peptide transport assay; assay type: biochemical
T1 sequence (Q03518 1-748): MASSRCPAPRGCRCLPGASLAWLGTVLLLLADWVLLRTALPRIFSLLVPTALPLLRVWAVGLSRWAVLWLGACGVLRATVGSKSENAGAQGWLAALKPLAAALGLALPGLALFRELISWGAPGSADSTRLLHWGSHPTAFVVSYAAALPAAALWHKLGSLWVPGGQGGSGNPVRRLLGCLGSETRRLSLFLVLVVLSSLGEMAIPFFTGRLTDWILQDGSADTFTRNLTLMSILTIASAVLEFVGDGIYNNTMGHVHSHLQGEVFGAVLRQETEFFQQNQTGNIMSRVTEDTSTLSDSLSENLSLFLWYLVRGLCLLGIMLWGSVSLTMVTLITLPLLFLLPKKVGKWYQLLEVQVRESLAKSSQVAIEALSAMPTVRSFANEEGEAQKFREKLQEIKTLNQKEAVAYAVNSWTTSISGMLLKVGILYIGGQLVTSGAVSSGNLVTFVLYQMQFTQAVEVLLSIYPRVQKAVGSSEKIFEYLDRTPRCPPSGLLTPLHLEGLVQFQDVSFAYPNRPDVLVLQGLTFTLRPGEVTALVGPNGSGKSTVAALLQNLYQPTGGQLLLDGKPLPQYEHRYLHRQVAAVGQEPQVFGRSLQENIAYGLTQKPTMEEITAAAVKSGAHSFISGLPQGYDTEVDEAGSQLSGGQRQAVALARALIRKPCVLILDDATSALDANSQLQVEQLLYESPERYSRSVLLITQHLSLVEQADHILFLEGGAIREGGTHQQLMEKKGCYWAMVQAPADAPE
T1 sequence (Q03519 1-686): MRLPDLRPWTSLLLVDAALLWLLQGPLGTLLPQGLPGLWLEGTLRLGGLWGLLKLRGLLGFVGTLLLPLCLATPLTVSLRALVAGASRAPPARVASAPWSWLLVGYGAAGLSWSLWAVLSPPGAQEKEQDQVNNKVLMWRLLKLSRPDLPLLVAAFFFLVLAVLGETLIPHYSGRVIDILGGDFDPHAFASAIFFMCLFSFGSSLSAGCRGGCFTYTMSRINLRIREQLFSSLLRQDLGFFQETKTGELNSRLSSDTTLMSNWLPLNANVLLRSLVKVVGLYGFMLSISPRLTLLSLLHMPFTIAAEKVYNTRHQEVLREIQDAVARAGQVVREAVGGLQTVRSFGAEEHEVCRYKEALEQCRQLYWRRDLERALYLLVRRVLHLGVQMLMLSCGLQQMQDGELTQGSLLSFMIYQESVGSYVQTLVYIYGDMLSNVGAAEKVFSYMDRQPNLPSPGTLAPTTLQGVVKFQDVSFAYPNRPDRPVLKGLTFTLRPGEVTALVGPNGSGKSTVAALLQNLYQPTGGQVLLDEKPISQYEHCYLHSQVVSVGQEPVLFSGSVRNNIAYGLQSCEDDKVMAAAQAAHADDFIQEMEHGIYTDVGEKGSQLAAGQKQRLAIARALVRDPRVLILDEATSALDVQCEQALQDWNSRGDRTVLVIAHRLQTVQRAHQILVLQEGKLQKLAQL
Outline: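 TAP+ T1 TxB hybrid cells (10^6/sample; grown in RPMI 1640, 4 mM Hepes, 5% FCS, 3 mM l-glutamine) permeabilised with streptolysin O (15 U/ml) for 15 min on ice. Then 5 min at 37°C with 100 ng chloramine-T 125I-labelled reporter peptide, ATP (100 mM stock) and competitor peptide dilutions. TAP-negative T2 cells served as negative control. Duplicates; triplicates for T2 and uninhibited T1.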

HLA-A*0201 molecules = HLA-A*0201 molecules (Homo sapiens, UniProt P04439, D140Y/D185E/D98H/E176V/E277Q/G131W/G231S/I119V/I121R/I166T/I218V/L300P/L318F/N151K/N90K/P208A/P217A/Q86G/Q94H/R138H/R169H/T345S); assay: Class I peptide-binding affinity assay

Row | Sequence | IC50 [1] [µM] | IC50 (HLA-A*0201 molecules) [µM]
1 | PTLDKVLEV [PTLDKVLEV] | 175 | 
2 | KSADHPTLDKVLEV [KSADHPTLDKVLEV] | 102 | 
3 | HPTLDKVLEV [HPTLDKVLEV] | 355 | 
4 | RTLDKVLEV [RTLDKVLEV] | 30 to 45 | 0.04
